Results on eleven molecules are retold here after BindingDB's records for doi:10.1021/jm030056e (Glaxosmithkline, 2003).

The structures appear in SMILES notation.

Assay [1] has as its target cGMP-specific 3',5'-cyclic phosphodiesterase (Bos taurus, UniProt Q28156). The assay can be described thus: Inhibitory activity against bovine PDE5 (phosphodiesterase-5).
For assay [2], the target named is cGMP-dependent 3',5'-cyclic phosphodiesterase (Homo sapiens, UniProt O00408). The assay can be described thus: Inhibition of human recombinant PDE2 (phosphodiesterase 2). The essentials: (§1)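 Incubated 30 min at 30 °C under initial-velocity conditions (≤10-15% hydrolysis). Product separated on QAE Sephadex and counted by scintillation; final DMSO 2%.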
cGMP-dependent 3',5'-cyclic phosphodiesterase, sequence (O00408 whole entry): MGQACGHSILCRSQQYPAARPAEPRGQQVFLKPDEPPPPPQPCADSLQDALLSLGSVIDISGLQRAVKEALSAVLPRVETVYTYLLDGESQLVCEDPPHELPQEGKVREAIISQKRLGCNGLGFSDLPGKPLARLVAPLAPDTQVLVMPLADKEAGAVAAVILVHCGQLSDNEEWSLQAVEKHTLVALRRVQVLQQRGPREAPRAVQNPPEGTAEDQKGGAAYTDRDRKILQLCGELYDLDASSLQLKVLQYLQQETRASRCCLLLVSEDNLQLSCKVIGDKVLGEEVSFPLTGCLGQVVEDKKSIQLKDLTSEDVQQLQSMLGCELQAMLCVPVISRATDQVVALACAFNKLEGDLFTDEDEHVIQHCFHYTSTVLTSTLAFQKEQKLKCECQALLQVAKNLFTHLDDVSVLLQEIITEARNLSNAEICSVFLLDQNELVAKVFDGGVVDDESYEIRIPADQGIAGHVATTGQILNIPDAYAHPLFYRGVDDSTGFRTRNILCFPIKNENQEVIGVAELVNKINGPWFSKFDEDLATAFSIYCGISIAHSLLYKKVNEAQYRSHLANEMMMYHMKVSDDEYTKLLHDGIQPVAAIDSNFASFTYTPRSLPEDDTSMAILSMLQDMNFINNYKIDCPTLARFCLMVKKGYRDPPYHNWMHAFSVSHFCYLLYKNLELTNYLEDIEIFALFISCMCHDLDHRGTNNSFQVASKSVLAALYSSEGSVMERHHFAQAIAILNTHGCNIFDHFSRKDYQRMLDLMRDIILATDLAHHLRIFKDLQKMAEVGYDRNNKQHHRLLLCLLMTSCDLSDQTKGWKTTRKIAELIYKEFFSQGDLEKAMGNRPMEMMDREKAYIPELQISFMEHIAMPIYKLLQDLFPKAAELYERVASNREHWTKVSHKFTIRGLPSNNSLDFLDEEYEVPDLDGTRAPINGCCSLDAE
The target in the next assay is Phosphodiesterase (Bos taurus, UniProt E1BN64). The assay can be described thus: Inhibition of bovine aorta PDE3 (phosphodiesterase 3). The essentials: as §1
Phosphodiesterase, sequence (E1BN64 whole entry): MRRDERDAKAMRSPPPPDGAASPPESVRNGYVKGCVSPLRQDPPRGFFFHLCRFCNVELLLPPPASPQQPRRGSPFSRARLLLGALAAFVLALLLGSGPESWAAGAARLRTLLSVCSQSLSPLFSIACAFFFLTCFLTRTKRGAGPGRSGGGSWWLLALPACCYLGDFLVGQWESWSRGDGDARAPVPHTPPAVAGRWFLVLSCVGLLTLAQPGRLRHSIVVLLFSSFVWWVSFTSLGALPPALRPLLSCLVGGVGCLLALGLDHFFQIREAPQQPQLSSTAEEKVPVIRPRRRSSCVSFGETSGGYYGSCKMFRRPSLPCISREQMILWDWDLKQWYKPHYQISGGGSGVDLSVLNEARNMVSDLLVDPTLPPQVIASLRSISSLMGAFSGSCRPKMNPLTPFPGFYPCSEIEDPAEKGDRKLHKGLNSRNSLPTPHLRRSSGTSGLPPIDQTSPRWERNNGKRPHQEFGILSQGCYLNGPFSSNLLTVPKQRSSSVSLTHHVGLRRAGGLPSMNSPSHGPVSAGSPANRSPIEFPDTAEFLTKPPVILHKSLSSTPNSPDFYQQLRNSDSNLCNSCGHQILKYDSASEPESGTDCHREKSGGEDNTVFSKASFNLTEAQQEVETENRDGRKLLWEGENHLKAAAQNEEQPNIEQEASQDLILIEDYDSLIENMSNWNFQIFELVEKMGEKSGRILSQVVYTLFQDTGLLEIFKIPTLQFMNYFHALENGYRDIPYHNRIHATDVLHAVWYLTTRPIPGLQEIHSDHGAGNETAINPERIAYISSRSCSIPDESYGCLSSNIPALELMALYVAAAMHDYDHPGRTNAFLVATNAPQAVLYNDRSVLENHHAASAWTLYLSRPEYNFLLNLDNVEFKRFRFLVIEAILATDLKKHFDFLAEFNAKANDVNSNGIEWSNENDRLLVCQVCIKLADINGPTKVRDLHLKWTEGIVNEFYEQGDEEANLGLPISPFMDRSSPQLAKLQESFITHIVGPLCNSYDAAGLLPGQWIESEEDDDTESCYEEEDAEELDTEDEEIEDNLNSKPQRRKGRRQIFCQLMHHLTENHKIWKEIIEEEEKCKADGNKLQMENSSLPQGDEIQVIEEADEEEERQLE

In turn, `COc1ccc([C@H]2c3[nH]c4ccccc4c3Cc3c(O)n(CCN4CCCC4)c(=O)n32)cc1` yielded an IC50 in assay [1] of 100 nM.
On to `COc1ccc([C@@H]2c3[nH]c4ccccc4c3Cc3c(O)n(Cc4ccccc4)c(=O)n32)cc1` [(3aR,10R)-2-Benzyl-10-(4-methoxy-phenyl)-3a,4,9,10-tetrahydro-2,9,10a-triaza-cyclopenta[b]fluorene-1,3-dione], for which the IC50 (in assay [2]; against Phosphodiesterase) was more than 10000 nM each time.
Regarding `CCCCn1c(O)c2n(c1=O)[C@H](c1ccc(OC)cc1)c1[nH]c3ccccc3c1C2` [(3aR,10R)-2-Butyl-10-(4-methoxy-phenyl)-3a,4,9,10-tetrahydro-2,9,10a-triaza-cyclopenta[b]fluorene-1,3-dione], the IC50 (in assay [2]; at Phosphodiesterase) was more than 10000 nM in each case.
Take `CCCCn1c(O)c2n(c1=O)[C@H](c1ccoc1)c1[nH]c3ccccc3c1C2` [(3aR,10R)-2-Butyl-10-furan-3-yl-3a,4,9,10-tetrahydro-2,9,10a-triaza-cyclopenta[b]fluorene-1,3-dione]: in assay [1], the IC50 came to 100 nM.
As to `COc1ccc([C@@H]2c3[nH]c4ccccc4c3Cc3c(O)n(C4CCCCC4)c(=O)n32)cc1` [(3aR,10R)-2-Cyclohexyl-10-(4-methoxy-phenyl)-3a,4,9,10-tetrahydro-2,9,10a-triaza-cyclopenta[b]fluorene-1,3-dione], the IC50 in assay [2] is more than 10000 nM; in assay [1] it was 7 nM.
`COc1ccc([C@H]2c3[nH]c4ccccc4c3Cc3c(O)n(CCN(C)C)c(=O)n32)cc1` [(3aR,10S)-2-(2-Dimethylamino-ethyl)-10-(4-methoxy-phenyl)-3a,4,9,10-tetrahydro-2,9,10a-triaza-cyclopenta[b]fluorene-1,3-dione] came in with an IC50 in assay [1] of 30 nM.
As for `CCCCn1c(O)c2n(c1=O)[C@@H](c1ccc(OC)cc1)c1[nH]c3ccccc3c1C2` [(3aR,10S)-2-Butyl-10-(4-methoxy-phenyl)-3a,4,9,10-tetrahydro-2,9,10a-triaza-cyclopenta[b]fluorene-1,3-dione], the IC50 (in assay [2]; against Phosphodiesterase) was more than 10000 nM each time.
Turning to `COc1ccc([C@H]2c3[nH]c4ccccc4c3Cc3c(O)n(Cc4cccnc4)c(=O)n32)cc1` [(3aR,10S)-10-(4-Methoxy-phenyl)-2-pyridin-3-ylmethyl-3a,4,9,10-tetrahydro-2,9,10a-triaza-cyclopenta[b]fluorene-1,3-dione], the IC50 in assay [1] worked out at 20 nM.
In assay [1], `COc1ccc([C@H]2c3[nH]c4ccccc4c3Cc3c(O)[nH]c(=O)n32)cc1` [(3aR,10S)-10-(4-Methoxy-phenyl)-3a,4,9,10-tetrahydro-2,9,10a-triaza-cyclopenta[b]fluorene-1,3-dione] had an IC50 of 20 nM.
`CCCCn1c(O)c2n(c1=O)[C@H](c1ccncc1)c1[nH]c3ccccc3c1C2` [Cis-2-Butyl-10-pyridin-4-yl-3a,4,9,10-tetrahydro-2,9,10a-triaza-cyclopenta[b]fluorene-1,3-dione] returned an IC50 in assay [1] of 300 nM.
In assay [1], `CCCCn1c(O)c2n(c1=O)[C@H](c1ccsc1)c1[nH]c3ccccc3c1C2` [Cis-2-Butyl-10-thiophen-3-yl-3a,4,9,10-tetrahydro-2,9,10a-triaza-cyclopenta[b]fluorene-1,3-dione] returned a 50% inhibitory concentration (IC50) of 30 nM.
